Assay outcomes from PubChem.
Most compounds without a hit are left out; they make up all but 1.9% or so of the library.
CHRM5 antagonist: antagonists of human muscarinic M5 receptor (CHRM5). hit rate 0.59% among 360,000. CHO-hM5 cells, Fluo-8 calcium fluorescence, ACh EC80. P08912. inhibition, % at 3 µM;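 active = inhibition above a per-plate cutoff, the mean of that plate's test compounds plus 3 SD, cut at about 27% in these data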;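 also: 0% = acetylcholine EC80 with DMSO and 100% = DMSO without agonist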
Target sequence (P08912 whole entry, looked up): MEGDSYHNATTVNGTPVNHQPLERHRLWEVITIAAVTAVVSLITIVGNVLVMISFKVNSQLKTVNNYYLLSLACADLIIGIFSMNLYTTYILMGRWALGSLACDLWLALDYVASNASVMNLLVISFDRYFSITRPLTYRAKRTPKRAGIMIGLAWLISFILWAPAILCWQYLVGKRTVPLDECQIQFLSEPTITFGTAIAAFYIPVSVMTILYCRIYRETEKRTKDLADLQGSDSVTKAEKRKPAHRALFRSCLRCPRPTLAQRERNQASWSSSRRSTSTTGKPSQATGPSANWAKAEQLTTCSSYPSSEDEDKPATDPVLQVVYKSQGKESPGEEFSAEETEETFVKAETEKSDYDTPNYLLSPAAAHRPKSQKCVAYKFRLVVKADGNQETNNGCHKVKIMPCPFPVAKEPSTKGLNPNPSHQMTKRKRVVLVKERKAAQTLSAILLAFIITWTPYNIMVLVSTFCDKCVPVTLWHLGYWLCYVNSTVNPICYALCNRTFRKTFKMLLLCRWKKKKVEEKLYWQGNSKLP
M5 ag: agonists of human muscarinic M5 receptor (CHRM5); P08912; CHO-K1 hM5 cells, Fluo-8 calcium fluorescence; 0% DMSO wells, 100% maximal acetylcholine response; activation, % at 3 µM; hit rate 0.19% among 360,000;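 active = activation above the run's mean over test compounds plus 3 SD, cut at about 23% in these data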;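 also: signal is peak over basal fluorescence ratio across the kinetic read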
CHRM5 PAM: positive allosteric modulators of human muscarinic M5 receptor | hit rate 0.3% among 360,000 | activation, % at 3 µM | CHO-K1 hM5, Fluo-8 calcium, ACh EC20 PAM; 0% = ACh EC20, 100% = ACh EC100 | AID 624038;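 active = activation above the run cutoff, the mean activation of all test compounds plus 3 SD, cut at about 18% in these data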
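Assay system: CHO-K1 hM5 cells / Incubation: Fluo-8 loading 80 min at 37 °C plus 30 min room temperature / Technique: Fluo-8 calcium dye fluorescence, kinetic read / Repeats: single replicate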
M4 antag: blocks acetylcholine activation of human M4 receptor | P08173 | CHO-hM4 cells, ACh EC80, Fluo-8 calcium fluorescence | inhibition, % at 3 µM | hit rate 0.73% among 360,000 | AID 624125;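 active = inhibition above its plate's cutoff, the mean inhibition of sample wells plus 3 SD, cut at about 27% in these data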;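 also: 0% = acetylcholine EC80 with DMSO and 100% = DMSO without agonist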
CHRM4 agonist: agonists of human muscarinic M4 receptor (CHRM4). P08173. hit rate 0.14% among 360,000. CHO-K1 hM4/Gqi5, Fluo-8 calcium fluorescence; vehicle 0%, full acetylcholine response 100%. activation, % at 3 µM;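 active = activation above the run mean over all test wells plus 3 SD, cut at about 32% in these data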;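 also: peak over basal fluorescence ratio per well then scaled between controls; 0% = DMSO wells and 100% = acetylcholine at EC100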
CHRM4 PAM: potentiates acetylcholine response at human M4 receptor; AID 624126; CHO-K1 hM4/Gqi5, Fluo-8 calcium fluorescence, ACh EC20; 0% = ACh EC20, 100% = maximal ACh; hit rate 0.4% among 360,000; P08173; activation, % at 3 µM;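 active = activation above its plate's cutoff, the mean activation of sample wells plus 3 SD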
* hit, by the source's call.

CCCCC(CC)C(=O)NCCCN1CCN(CCCNC(=O)C(CC)CCCC)CC1 (stereo not drawn) was read as CHRM5 antagonist -4, M5 ag -8, CHRM5 PAM -1, M4 antag 34*, CHRM4 agonist -1 and CHRM4 PAM -9.
`COc1cc(C2c3cc4c(cc3C(O)C3COCC23)OCO4)cc(OC)c1OC` (stereo not drawn) gave CHRM5 antagonist 14, M5 ag 7, CHRM5 PAM 12, M4 antag -4, CHRM4 agonist 0 and CHRM4 PAM 3.
Screening C=CCN1C(=O)C2(OCCCO2)c2cc(CCCC)ccc21 returned CHRM5 antagonist 5, M5 ag -5, CHRM5 PAM 5, M4 antag -3, CHRM4 agonist -2 and CHRM4 PAM -2.
For COc1ccc(N(CC(=O)N/N=C/c2ccc3c(c2)OCO3)S(=O)(=O)c2ccc(NC(C)=O)cc2)cc1 the results were CHRM5 antagonist 2, M5 ag -2, CHRM5 PAM -9, M4 antag 3, CHRM4 agonist 2 and CHRM4 PAM -5.
`COC(=O)CCCCC(=O)OC` gave CHRM5 antagonist 6, M5 ag 1, CHRM5 PAM -5, M4 antag 3, CHRM4 agonist 2 and CHRM4 PAM 6.
`CC[C@]12c3[nH]c4cc(-c5ccco5)ccc4c3CCN1C(=O)[C@@H](CC(=O)NCCCN(C)C)C[C@@H]2C(=O)N1CCN(C(=O)C2CC2)CC1` gave CHRM5 antagonist -17, M5 ag 0, CHRM5 PAM 8, M4 antag -3, CHRM4 agonist 1 and CHRM4 PAM -2.
CCS(=O)(=O)N1CCN(c2ncnc3sc(C)c(C)c23)CC1 was read as CHRM5 antagonist 6, M5 ag 0, CHRM5 PAM 9, M4 antag -9, CHRM4 agonist 8 and CHRM4 PAM 21*.
`O=C(Oc1cccc2cccnc12)c1ccc(N2C(=O)C3C4CCC(C4)C3C2=O)cc1` (stereo not drawn) gave CHRM5 antagonist 2, M5 ag 2, CHRM5 PAM 7, M4 antag 10, CHRM4 agonist 1 and CHRM4 PAM 26*.
Screening COc1cccc(NC(=O)NNC(=O)C(C)Oc2ccc3ccccc3c2)c1 (stereo not drawn) returned CHRM5 antagonist -1, M5 ag -2, CHRM5 PAM -4, M4 antag 6, CHRM4 agonist 2 and CHRM4 PAM -4.
CCOC(=O)c1c(-c2ccccc2)csc1NC(=O)/C(C#N)=C\c1ccc(O)c(OC)c1 was read as CHRM5 antagonist 17, M5 ag 31*, CHRM5 PAM 12, M4 antag 1, CHRM4 agonist 3 and CHRM4 PAM 1.
N=C1/C(=C\c2coc3ccccc3c2=O)C(=O)N=C2SC=CN12 was read as CHRM5 antagonist 34*, M5 ag 109*, CHRM5 PAM -33, M4 antag 38*, CHRM4 agonist 107* and CHRM4 PAM -43.
For CCOc1cc(CNCCc2ccc(S(N)(=O)=O)cc2)cc(Cl)c1OCc1ccccc1 the results were CHRM5 antagonist 21, M5 ag 14, CHRM5 PAM -19, M4 antag 46*, CHRM4 agonist 30 and CHRM4 PAM -5.
For CC(Sc1cnccn1)C(=O)O (stereo not drawn) the results were CHRM5 antagonist 32*, M5 ag -2, CHRM5 PAM -15, M4 antag 7, CHRM4 agonist 22 and CHRM4 PAM -9.
For CC(C)(C)OC(=O)N1CCc2onc(-c3ccccc3F)c2C1=O the results were CHRM5 antagonist -9, M5 ag 1, CHRM5 PAM 2, M4 antag -16, CHRM4 agonist 0 and CHRM4 PAM 0.
`Cc1cccc(C)c1C(OCCN(C)C)C1CCCCC1` (stereo not drawn) gave CHRM5 antagonist 100*, M5 ag -9, CHRM5 PAM -19, M4 antag 77*, CHRM4 agonist 5 and CHRM4 PAM -20.
`CC(C)(C)OC(=O)NCCCCCc1cn(CC(=O)NCCCCCCCCCCC(=O)N2CCN(C(=O)OC(C)(C)C)CC2)nn1` gave CHRM5 antagonist 12, M5 ag 6, CHRM5 PAM -9, M4 antag 2, CHRM4 agonist 6 and CHRM4 PAM 0.
